Bioassay records: PubChem, The Scripps Research Institute Molecular Screening Center
HTRA1 inhibitor – inhibitors of human serine peptidase HTRA1 | inhibition, % at 5.96 µM | AID 504803 | Q92743 | recombinant HTRA1, FP-rhodamine activity-based probe, fluorescence polarization | 340,000 compounds, 0.5% hits; in the data active = inhibition above about 36%
PRMT1 inh – blocks human protein arginine methyltransferase 1; AID 652257; recombinant PRMT1, activity-based probe fluorescence polarization; 370,000 compounds, 1.3% hits; Q99873; inhibition, % at 2.79 µM;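 active = inhibition above about 21% made by adding two undisclosed values, limit read from the data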
LEDGF integ inh – blocks HIV-1 LEDGF/p75-dependent DNA integration | TR-FRET IN-LEDGF/p75 DNA integration, Eu/Cy5 | inhibition, % at 3.7 µM | 370,000 compounds, 0.64% hits;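 active = inhibition above the screen-wide mean plus 3 SD, cut at about 13% in these data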;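 note: signal is the Cy5 over europium emission ratio at 671 and 618 nm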
DAGLB inh – blocks human DAGLB lipase activity; HEK293T DAGLB membrane lysate, EnzChek fluorogenic substrate; inhibition, % at 5.17 µM; 340,000 compounds, 0.059% hits; AID 504411; in the data active = inhibition above about 34%
Target sequence (Q8NCG7 whole entry, looked up): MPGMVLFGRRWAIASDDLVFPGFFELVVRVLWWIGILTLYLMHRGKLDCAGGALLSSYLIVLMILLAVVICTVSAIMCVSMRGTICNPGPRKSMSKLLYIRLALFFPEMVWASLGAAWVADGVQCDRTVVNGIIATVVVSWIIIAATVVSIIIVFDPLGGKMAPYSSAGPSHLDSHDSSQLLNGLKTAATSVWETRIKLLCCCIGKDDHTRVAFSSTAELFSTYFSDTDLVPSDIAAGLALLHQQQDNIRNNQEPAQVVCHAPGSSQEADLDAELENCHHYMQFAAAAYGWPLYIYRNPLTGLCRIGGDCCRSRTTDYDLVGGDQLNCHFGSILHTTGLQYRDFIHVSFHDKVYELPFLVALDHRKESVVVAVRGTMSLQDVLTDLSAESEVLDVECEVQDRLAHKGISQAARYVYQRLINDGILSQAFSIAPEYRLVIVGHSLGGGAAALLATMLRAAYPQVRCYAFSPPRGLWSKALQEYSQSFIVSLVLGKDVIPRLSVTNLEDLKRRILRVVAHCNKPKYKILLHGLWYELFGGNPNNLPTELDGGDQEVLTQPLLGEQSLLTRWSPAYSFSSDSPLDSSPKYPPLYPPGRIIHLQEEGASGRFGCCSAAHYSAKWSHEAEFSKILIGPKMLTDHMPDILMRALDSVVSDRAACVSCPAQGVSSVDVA
ABHD4 inh – inhibitors of mouse ABHD4; purified mABHD4, FP-Rh probe fluorescence polarization; 370,000 compounds, 0.54% hits; Q8VD66; inhibition, % at 8.92 µM;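 active = inhibition exceeding the mean over every tested compound plus 3 SD, cut at about 30% in these data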
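Assay system: Wild-type mouse ABHD4 protein | Medium: HEPES pH 7.0 buffer, 150 mM NaCl, 0.01% Pluronic F-127 | Incubation: Enzyme–compound pre-incubation 45 min, then probe 60 min, both 25 °C | Technique: Fluorescence polarization with parallel and perpendicular emission, 525/598 nm | Evaluation: % inhibition of FP-Rh probe binding versus controls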
rCAG RNA binder – r(CAG) repeat RNA binding; TO-PRO-1 dye displacement fluorescence; inhibition, % at 3 µM; 370,000 compounds, 1.3% hits; AID 651821;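 active = inhibition above the plate cutoff, the mean of all test compounds on that plate plus 3 SD, cut at about 35% in these data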;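 note: higher means more dye released from RNA so lower well fluorescence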
rCAG bind conf – r(CAG) RNA repeat binding, confirmation. shares compounds with rCAG RNA binder. TO-PRO-1 dye displacement fluorescence. inhibition, % at 3 µM. 4,300 compounds, 70% hits. AID 652065;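 active = inhibition above a per-plate cutoff, the mean inhibition of sample wells plus 3 SD, cut at about 35% in these data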;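 note: loss of TO-PRO-1 fluorescence as compound displaces dye from 1x1 AA loop RNA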
dCAG dye counter – DNA CAG dye complex inhibition counter-screen; AID 652068; shares compounds with rCAG RNA binder; d(CAG) DNA oligo TO-PRO-1 dye displacement, fluorescence; 4,300 compounds, 94% hits; inhibition, % at 3 µM;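 active = inhibition above its plate's cutoff, the mean test-well inhibition plus 3 SD, cut at about 4.8% in these data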;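 note: hits displace the dye from DNA and so lower well fluorescence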
DNA CAG DR – counter-screen for rCAG binders: inhibitors of DNA CAG TO-PRO-1 complex; shares compounds with rCAG RNA binder; IC50, µM; 250 compounds, 20% hits; DNA CAG/GTC duplex TO-PRO-1 dye displacement fluorescence; in the data active = IC50 below about 10 µM
Of the large screens only hits and unclear results are named; the others gave an inactive call (follow-up assays come after a bar, where shown). In the library only some 3.2% were active in any assay of this set; here they are far more common.

O=C(NCC1CCCO1)c1ccc([N+](=O)[O-])s1 (stereo unspecified)	rCAG RNA binder 35.7 | rCAG bind conf inactive | dCAG dye counter inactive
O=C(O)c1ccc(N2C(=O)CC(SC(=NCc3ccc4c(c3)OCO4)Nc3ccc(F)cc3)C2=O)cc1 (stereo unspecified)	rCAG RNA binder 77.4 | rCAG bind conf 72.8 | dCAG dye counter 33.4 | DNA CAG DR inactive
CC(c1ccccc1)c1nnc(NC(=O)Nc2ccccc2)s1 (stereo unspecified)	rCAG RNA binder 43.0 | rCAG bind conf inactive | dCAG dye counter 16.7
O=C(O)c1cccc(NC(=S)NC(=O)C(c2ccccc2)c2ccccc2)c1	rCAG RNA binder 45.2 | rCAG bind conf inactive | dCAG dye counter 9.3
CCCC[C@@H]1C=C(C(=O)O)[C@H](c2ccc(C#N)cc2)N1S(=O)(=O)c1ccc(C)cc1	rCAG RNA binder 52.6 | rCAG bind conf inactive | dCAG dye counter 7.9
CCCCN1C[C@H](C)[C@@H](CC(=O)NCc2ccccc2)C1=O	none
CCOC(=O)c1cc(OC(=O)c2cccc([N+](=O)[O-])c2)n(-c2ccccc2)n1	rCAG RNA binder 35 | rCAG bind conf inactive | dCAG dye counter inactive
CNC(=O)c1cc(Cl)c(OC)c(OC)c1	none
COc1cc(/C=C2/CCC/C(=C\c3cc(O)c(OC)c(Cl)c3)C2=O)cc(Cl)c1O	rCAG RNA binder 38.0 | rCAG bind conf inactive | dCAG dye counter 10.1
Cc1ccc(NC(=O)CC2S/C(=N/N=C/c3c[nH]c4ccccc34)NC2=O)cc1 (stereo unspecified)	rCAG RNA binder 47 | rCAG bind conf 64 | dCAG dye counter 23
COc1ccc([C@@H]2[C@@H]3C(=O)N(C(C)(C)C)C(=O)[C@@H]3[C@]3(C)C(=O)N(c4cccc(Cl)c4)C(=O)N23)cc1	none
CC1(CCc2ccccc2)NC(=O)N(CC(=O)Nc2ccccc2)C1=O (stereo unspecified)	none
CCOc1ccc(S(=O)(=O)NCCC(=O)Nc2ccncc2)cc1	none
Cc1ccccc1-c1nc(-c2ccc(NC(=O)c3ccc(Br)o3)cc2)no1	none
COc1ccc(C(=O)NC(=S)NNC(=O)Cc2cccs2)cc1	none
COc1cccc(CNC(=O)c2c[nH]n3c(=O)c(Cl)c(C)nc23)c1	rCAG RNA binder 61.2 | rCAG bind conf 35.1 | dCAG dye counter 8.0
O=C(CCN1C(=O)S/C(=C/c2ccc(F)cc2)C1=O)Nc1ccc(O)c(C(=O)O)c1	rCAG RNA binder 51.0 | rCAG bind conf 36.0 | dCAG dye counter 9.1
COc1ccc(C2SCC(=O)N2c2nc3ccccc3s2)cc1 (stereo unspecified)	none
CCC(Sc1nc(-c2cccc(OC)c2)c(C#N)c(=O)[nH]1)C(=O)Nc1nnc(C(C)C)s1 (stereo unspecified)	rCAG RNA binder 75.3 | rCAG bind conf 74.8 | dCAG dye counter 38.2
Nc1c(C(=O)Nc2ccccc2)sc2nc3c(c(-c4ccco4)c12)CCC3	none
Cc1cc2nc(=O)c(/C=C3\C=Nc4ccccc43)c(N)n2o1	none (no result: HTRA1 inhibitor, DAGLB inh)
O=c1cc(C(F)(F)F)nc(SCc2cccc3ccccc23)[nH]1	rCAG RNA binder 69 | rCAG bind conf 40 | dCAG dye counter 10
O=C(COC(=O)c1ccc(Br)o1)Nc1ncc([N+](=O)[O-])s1	none
CC(=O)N1CCc2cc(S(=O)(=O)NC(Cc3ccccc3)C(=O)NCCN3CCCCC3C)ccc21 (stereo unspecified)	none
CC1=NN(c2ccc(Cl)cc2)C(=O)C1C(c1ccccc1O)c1c(C)[nH]n(-c2ccc(Cl)cc2)c1=O (stereo unspecified)	none (no result: PRMT1 inh, LEDGF integ inh, ABHD4 inh, rCAG RNA binder)
Cc1c(CCC(=O)O)c(=O)oc2cc3occ(-c4ccc(F)cc4)c3cc12	rCAG RNA binder 47.5 | rCAG bind conf 44.2 | dCAG dye counter 12.3
Cc1ccc([C@@H]2CC=C(C(=O)O)[C@H](c3ccc(Cl)cc3)N2S(=O)(=O)c2ccccc2C)cc1	rCAG RNA binder 73 | rCAG bind conf 70 | dCAG dye counter 31 | DNA CAG DR inactive
CCSc1nnc(NC(=O)CCn2c(=O)oc3ccccc32)s1	none
O=C(c1nn(Cc2ccccc2)c(=O)c2ccccc12)N1CCN(c2ccccn2)CC1	none
CN(C)c1ccc(N=Nc2ccccc2Br)cc1	none
Cc1cccc(S(=O)(=O)Nc2ccc(-c3nc4ccc(C)cc4s3)cc2)c1	rCAG RNA binder 37 | rCAG bind conf 40 | dCAG dye counter 15
Cc1ccc(CNC(=O)CCCn2c(=O)[nH]c3ccccc3c2=O)cc1	none
COc1ccc(-c2nn(-c3ccccc3)cc2C(=O)NC(=S)NNC(=O)c2ccncc2)cc1	rCAG RNA binder 56 | rCAG bind conf 55 | dCAG dye counter 20
Cc1ccccc1N1CCN(C(=S)c2ccc(-c3cccc([N+](=O)[O-])c3)o2)CC1	none
Cc1ccc(C)c(OC(C)C(=O)Nc2ccc(S(=O)(=O)Nc3nccs3)cc2)c1 (stereo unspecified)	rCAG RNA binder 55 | rCAG bind conf 48 | dCAG dye counter 18
O=C(O)c1ccc(N2C(=O)CC(SC(=NCc3ccc4c(c3)OCO4)Nc3ccccc3)C2=O)cc1 (stereo unspecified)	rCAG RNA binder 68.8 | rCAG bind conf 62.5 | dCAG dye counter 22.9
COc1ccc(Cc2nnc(NC(=O)Nc3cccc(OC)c3)s2)cc1	rCAG RNA binder 42.2 | rCAG bind conf 40.1 | dCAG dye counter 17.2
Cc1cc(C)c2nc(N3C(=O)C(O)=C(C(=O)c4ccco4)C3c3cccc(O)c3)sc2c1 (stereo unspecified)	rCAG RNA binder 85.2 | rCAG bind conf 80.8 | dCAG dye counter 48.7
O=C(c1ccccc1)c1ccc(Oc2ccc(C(=O)O)c(C(=O)O)c2)cc1	none
CC(=O)Nc1scc(C)c1-c1nc2ccccc2s1	none
O=Cc1ccc2noc(-c3ccc(Cl)cc3)c2c1	none
FC(F)(F)c1cccnc1N1CCN(c2ncnc3nc[nH]c23)CC1	none
Cc1ccc2c(c1)c1c(n2CC(O)Cn2ccnc2C)C(=O)CCC1 (stereo unspecified)	none
O=C(Nc1ccccc1C(=O)O)c1cccc(NC(=O)c2ccccc2Br)c1	rCAG RNA binder 47.7 | rCAG bind conf inactive | dCAG dye counter 9.5
